In ChEMBL document CHEMBL3124880, “4-(3-Chloro-5-(trifluoromethyl)pyridin-2-yl)-N-(4-methoxypyridin-2-yl)piperazine-1-carbothioamide (ML267), a potent inhibitor of bacterial phosphopantetheinyl transferase that attenuates secondary metabolism and thwarts bacterial growth” (J Med Chem, 2014):
Activity calls are given as the source filed them. The rule behind the calls is not given here.

Columns and labels:
[1] = tested on: Escherichia coli; assay: Antibacterial activity against Escherichia coli JW0451 containing lesion in acrB locus assessed as growth inhibition at 12.5 ug/mL after 16 to 20 hrs by broth dilution method; assay type: functional, organism-based
In short: (§1)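 E. coli BW25113 (wild type) and JW0451 (ΔacrB) tested by broth dilution in cation-adjusted Mueller Hinton II, ~1×10^3 cfu, 16–20 h. Growth shown with resazurin. Checkerboard combination with the efflux inhibitor PAβN in the wild type.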

[2] = tested on: Candida albicans; assay: Antifungal activity against fluconazole-resistant Candida albicans ATCC 96901 assessed as growth inhibition at 0.8 to 100 ug/mL after 48 hrs by resazurin dye-based assay; assay type: functional, organism-based
In short: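 Broth microdilution. Inoculum from overnight liquid cultures or 2-day colonies, ~1 × 10^3 cfu per well. Compound in DMSO added to cation-adjusted Mueller Hinton II broth (bacteria) or RPMI 1640 (fungi). Incubated at 30–37 °C for 16–20 h, or 48 h for fungi.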

[3] = tested on: Staphylococcus aureus; assay: Antibacterial activity against methicillin-sensitive Staphylococcus aureus ATCC 6538 assessed as growth inhibition at 0.8 to 100 ug/mL after 16 to 20 hrs by resazurin dye-based assay; assay type: functional, organism-based
In short: (§2)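 Broth microdilution. Test article from 1 μL DMSO in 50 μL cation-adjusted Mueller Hinton II (bacteria) or RPMI 1640 (fungi), plus ~1×10^3 cfu inoculum in the same medium. Incubated 16–20 h at 30–37 °C (48 h for fungi). MIC scored visually as the first well without growth; resazurin added for imaging.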

[4] = tested on: Bacillus subtilis; assay: Antibacterial activity against Bacillus subtilis OKB105 assessed as growth inhibition at 1.7 ug/mL after 16 to 20 hrs by resazurin dye-based assay; assay type: functional, organism-based
[5] = tested on: Bacillus subtilis; assay: Antibacterial activity against Bacillus subtilis HM489 assessed as growth inhibition at 1.7 ug/mL after 16 to 20 hrs by resazurin dye-based assay; assay type: functional, organism-based; in short: as §2
[6] = tested on: Bacillus subtilis; assay: Antibacterial activity against Bacillus subtilis HM489 assessed as cellular ATP content after 5 hrs by BacTiter-Glo assay; assay type: functional, organism-based; settings: HM489, 5 h
[7] = tested on: HepG2; assay: Cytotoxicity against human HepG2 cells assessed as cellular ATP content after 48 hrs by CellTiter-Glo assay; assay type: cell-based; settings: HepG2, 48 h
In short: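 HepG2 cells exposed to compound; viability read as cellular ATP by luciferase-coupled CellTiter-Glo.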

[8] = tested on: Bacillus subtilis; assay: Antibacterial activity against Bacillus subtilis 168 assessed as disruption of cell membrane integrity at 10 times MIC after 15 mins by Syto9/propidium iodide staining-based BacLight LIVE/DEAD microscopic analysis; assay type: functional, organism-based; settings: subsp. subtilis str. 168
[9] = tested on: Staphylococcus aureus; assay: Antibacterial activity against Staphylococcus aureus BK2395 isolated from kidney of 30 mg/kg, ip compound-treated Swiss Webster mouse septicemia model assessed as growth inhibition; assay type: functional, organism-based; set-up: dose 30 mg/kg
In short: (§3)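 Bacteria harvested from the kidneys of septic mice treated with vehicle or compound, five isolates taken per crude sample. MICs measured in parallel with the parental USA500 strain.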

[10] = Protein binding in plasma (unknown origin) by equilibrium dialysis; assay type: ADME, cell-free
[11] = tested on: Staphylococcus aureus; assay: Antibacterial activity against Staphylococcus aureus isolated from kidney of 30 mg/kg, ip compound-treated Swiss Webster mouse septicemia model assessed as growth inhibition; assay type: functional, organism-based; set-up: dose 30 mg/kg; in short: as §3
[12] = tested on: Staphylococcus aureus; assay: Antibacterial activity against Staphylococcus aureus BK2395 assessed as growth inhibition in presence of calf serum; assay type: functional
[13] = AUC (infinity) in CD-1 mouse at 30 mg/kg, ip; assay type: ADME, organism-based; set-up: time infinity, dose 30 mg/kg, route intraperitoneal; settings: plasma
In short: (§4)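 Male CD1 mice, 6–8 weeks old. Dosed iv at 3 mg/kg or ip at 30 mg/kg as a solution in 5% DMSO/10% Solutol in water. Plasma sampled in triplicate at eight time points over 24 h.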

[14] = Cmax in CD-1 mouse at 30 mg/kg, ip; assay type: ADME, organism-based; set-up: dose 30 mg/kg, route intraperitoneal; settings: in vivo; in short: as §4
[15] = Half life in CD-1 mouse at 30 mg/kg, ip; assay type: ADME, organism-based; set-up: dose 30 mg/kg, route intraperitoneal; settings: in vivo; in short: as §4
[16] = tested on: Liver microsome; assay: Drug metabolism in human liver microsomes assessed as GSH adduct formation at 50 uM after 60 mins by LC-MS/MS analysis in presence of NADPH; assay type: ADME; settings: 1 h
[17] = Metabolic stability in mouse liver microsomes measured over 1 hr in absence of NADPH; assay type: ADME, Microsome
In short: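 Mouse liver microsomes incubated with compound without NADPH over 1 h.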

[18] = Permeability of the compound by PAMPA; assay type: physicochemical
[19] = Chemical stability of the compound in aqueous media at pH 2 to 9 at room temperature measured over 5 hrs by LC/MS analysis; assay type: physicochemical; settings: buffer, pH 2, 5 h
In short: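 Compound held in aqueous media over pH 2–9 and in PBS and HEPES buffers, then monitored for degradation.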

[20] = molecular target: CYP2D6 (Homo sapiens, UniProt P10635); assay: Inhibition of CYP2D6 (unknown origin) using dextromethorphan as substrate at 3 uM relative to control; assay type: ADME; settings: probe dextromethorphan
In short: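 Compound at 3 μM co-incubated with CYP substrates: dextromethorphan for 2D6, 6β-hydroxytestosterone for 3A4. Percent inhibition reported; done at Pharmaron.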

[21] = tested on: Liver microsome; assay: Half life in rat liver microsomes in presence of NADPH; assay type: ADME
In short: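 Liver microsomes from mouse or rat incubated with compound in the presence of NADPH. Mouse assay done at Pharmaron.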

[22] = tested on: Bacillus subtilis; assay: Antibacterial activity against Bacillus subtilis OKB105 assessed as effect on doubling time in log phase at 0.53 to 1.1 ug/mL after 28 hrs; assay type: functional, organism-based
In short: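 B. subtilis OKB105 cultured with compound at 0.53 or 1.1 µg/mL against a vehicle control. Culture density and surfactin titer sampled periodically over 28 h.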

[23] = tested on: Bacillus subtilis; assay: Antibacterial activity against Bacillus subtilis OKB105 assessed as inhibition of surfactin production at 1.1 ug/mL after 28 hrs by LC-MS analysis relative to vehicle-treated control; assay type: functional; settings: OKB105, 28 h
In short: (§5)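 B. subtilis OKB105 cultures grown with sublethal compound concentrations. Culture growth and surfactin titer measured periodically over 28 h; titer expressed relative to vehicle control.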

[24] = tested on: Bacillus subtilis; assay: Antibacterial activity against Bacillus subtilis OKB105 assessed as inhibition of surfactin production at 0.53 ug/mL after 28 hrs by LC-MS analysis relative to vehicle-treated control; assay type: functional; settings: OKB105, 28 h; in short: as §5
[25] = tested on: Escherichia coli; assay: Antibacterial activity against wild type Escherichia coli BW25113 assessed as growth inhibition at 1.8 to 250 ug/mL after 16 to 20 hrs by broth dilution method in presence of AcrAB-TolC inhibitor phenylarginine-beta-napthamide; assay type: functional; in short: as §1

Chain of CYP2D6 (P10635 whole entry): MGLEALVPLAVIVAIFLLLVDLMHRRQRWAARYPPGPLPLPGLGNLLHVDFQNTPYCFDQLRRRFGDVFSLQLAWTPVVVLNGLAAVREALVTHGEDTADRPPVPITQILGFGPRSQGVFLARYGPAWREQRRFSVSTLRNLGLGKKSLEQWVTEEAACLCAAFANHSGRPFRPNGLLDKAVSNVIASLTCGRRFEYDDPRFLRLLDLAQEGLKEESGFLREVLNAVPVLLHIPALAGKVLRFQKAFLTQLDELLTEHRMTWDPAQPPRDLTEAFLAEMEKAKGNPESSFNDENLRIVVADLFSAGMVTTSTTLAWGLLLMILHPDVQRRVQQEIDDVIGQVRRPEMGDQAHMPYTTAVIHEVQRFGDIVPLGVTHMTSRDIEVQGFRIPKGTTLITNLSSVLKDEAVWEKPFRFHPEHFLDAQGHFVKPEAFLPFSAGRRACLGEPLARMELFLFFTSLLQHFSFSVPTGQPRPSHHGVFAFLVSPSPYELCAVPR

SMILES: COc1ccnc(NC(=S)N2CCN(c3ncc(C(F)(F)F)cc3Cl)CC2)c1
- growth inhibition (GI) [1]: Active
- growth inhibition (GI) [2]: inactive
- growth inhibition (GI) [3]: Active
- growth inhibition (GI) [4]: Active
- growth inhibition (GI) [5]: Active
- IC50 [6]: 9.3 µM
- IC50 [7]: ≥ 114 µM
- Activity [8]: inactive
- growth inhibition (GI) [9]: Active
- PPB [10]: 98.6%
- growth inhibition (GI) [11]: Active
- MIC [12]: > 57 µM
- AUC(0-inf) [13]: 68900 ng·h/mL
- Cmax [14]: 17600 ng/mL
- half-life [15]: 2 h
- Drug metabolism [16]: Not Active
- Stability [17]: Stable
- permeability [18]: 1120 ×10⁻⁶ cm/s
- Stability [19]: Stable
- inhibition at 3 µM [20]: 25%
- t1/2 [21]: > 0.5 h
- Activity [22]: inactive
- inhibition at 1.1 µg/mL [23]: 41%
- inhibition at 0.53 µg/mL [24]: 33%
- growth inhibition (GI) [25]: Active
